ChEMBL document CHEMBL2203173 (J Med Chem, 2012)

Key:
Conditions in all cases: in vivo, 504 h
Mus musculus [1] = experiment: Cardiotoxicity in BALB/c nu/nu mouse xenografted with human DMS53 cells at 6 mg/kg, iv administered for 5 days a week measured after 21 days; format: toxicity, organism-based, DMS-53; set-up: dose 6 mg/kg, route intravenous
Outline: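 DMS-53 xenograft nude mice given agents iv by tail vein 5 days/week in 30% propylene glycol/saline for 21 days. At sacrifice, heart sections were stained with Gomori Trichrome to detect fibrosis. Spleen, kidney, liver, heart, lungs and brain were also stained with H&E and Perls' and examined by an independent veterinary pathologist.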

Mus musculus [2] = experiment: Toxicity in BALB/c nu/nu mouse xenografted with human DMS53 cells assessed as change in RBC count at 8 mg/kg, iv administered for 5 days a week measured after 21 days; format: organism-based, DMS-53; set-up: dose 8 mg/kg, route intravenous
Mus musculus [3] = experiment: Toxicity in BALB/c nu/nu mouse xenografted with human DMS53 cells assessed as vacuolation at 4 mg/kg, iv administered for 5 days a week measured after 21 days by hematoxylin and eosin staining method; format: organism-based, DMS-53; set-up: dose 4 mg/kg, route intravenous
Outline: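 Nude mice with DMS-53 xenografts dosed by tail-vein iv injection in 30% propylene glycol/saline, starting at 100 mm3 tumour volume, 5 days/week for 21 days. Spleen, kidney, liver, heart, lungs and brain were stained with H&E, Perls' (Fe loading) and Gomori Trichrome (fibrosis) by standard methods, and an independent veterinary pathologist examined them.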

CCN(C)C(=S)NN=C(c1ccccn1)c1ccccn1.Cl
Activity (Mus musculus [1]): Non-toxic

CN(C(=S)NN=C(c1ccccn1)c1ccccn1)C1CCCCC1.Cl
Activity (Mus musculus [2]): Toxic
Activity (Mus musculus [3]): Non-toxic
